Common to all, as to type: biochemical
The target of assay [1] is human recombinant core 1 β1,3-Gal-transferase (C1GalT) (Homo sapiens, UniProt Q9NS00). Nature of the assay: C1GalT glycosyltransferase assay. The settings on record: for C1GalT activity (%): acceptor substrate 0.5 mM, 0.5 mM GalNAcα-Bn set to 100%.
Assay [2] concerns the target T1, human recombinant core 3 β1,3-GlcNAc-transferase (C3GnT) (Homo sapiens, UniProt Q6ZMB0).
T1 sequence (Q6ZMB0 32-384 limits assumed): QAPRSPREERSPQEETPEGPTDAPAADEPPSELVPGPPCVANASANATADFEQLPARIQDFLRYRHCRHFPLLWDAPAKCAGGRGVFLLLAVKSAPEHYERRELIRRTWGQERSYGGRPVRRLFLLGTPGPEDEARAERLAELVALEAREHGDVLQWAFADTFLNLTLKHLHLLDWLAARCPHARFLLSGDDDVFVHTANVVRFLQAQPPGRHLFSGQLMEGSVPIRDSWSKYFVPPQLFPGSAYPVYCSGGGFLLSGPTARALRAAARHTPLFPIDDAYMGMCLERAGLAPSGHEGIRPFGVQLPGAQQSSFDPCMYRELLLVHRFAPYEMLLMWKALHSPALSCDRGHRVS
Nature of the assay: C3GnT glycosyltransferase assay. The settings on record: for C3GnT activity (%): acceptor substrate 0.5 mM, 0.5 mM GalNAcα-Bn set to 100%.

The target in assay [3] is T2, human recombinant core 2 β1,6-GlcNAc-transferase (C2GnT1) (Homo sapiens, UniProt Q02742).
T2 sequence (Q02742 33-428 limits assumed): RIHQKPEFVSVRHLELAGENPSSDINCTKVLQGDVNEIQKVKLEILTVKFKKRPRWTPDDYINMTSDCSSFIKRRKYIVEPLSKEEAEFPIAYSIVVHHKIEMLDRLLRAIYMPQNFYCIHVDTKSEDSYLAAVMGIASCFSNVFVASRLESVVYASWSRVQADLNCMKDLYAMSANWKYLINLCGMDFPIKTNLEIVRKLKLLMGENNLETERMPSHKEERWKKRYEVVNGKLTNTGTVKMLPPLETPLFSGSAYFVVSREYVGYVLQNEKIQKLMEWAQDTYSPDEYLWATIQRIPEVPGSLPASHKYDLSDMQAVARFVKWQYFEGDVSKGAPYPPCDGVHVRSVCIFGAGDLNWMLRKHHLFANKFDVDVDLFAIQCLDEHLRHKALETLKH
Nature of the assay: C2GnT1 glycosyltransferase assay. The settings on record: acceptor substrate 0.5 mM; 0.5 mM Galβ1–3GalNAcα-pnp set to 100%.

Assay [4] addresses T3, human recombinant core 2/4 β1,6-GlcNAc-transferase (C2GnT2) (Homo sapiens, UniProt O95395).
T3 sequence (O95395 27-438): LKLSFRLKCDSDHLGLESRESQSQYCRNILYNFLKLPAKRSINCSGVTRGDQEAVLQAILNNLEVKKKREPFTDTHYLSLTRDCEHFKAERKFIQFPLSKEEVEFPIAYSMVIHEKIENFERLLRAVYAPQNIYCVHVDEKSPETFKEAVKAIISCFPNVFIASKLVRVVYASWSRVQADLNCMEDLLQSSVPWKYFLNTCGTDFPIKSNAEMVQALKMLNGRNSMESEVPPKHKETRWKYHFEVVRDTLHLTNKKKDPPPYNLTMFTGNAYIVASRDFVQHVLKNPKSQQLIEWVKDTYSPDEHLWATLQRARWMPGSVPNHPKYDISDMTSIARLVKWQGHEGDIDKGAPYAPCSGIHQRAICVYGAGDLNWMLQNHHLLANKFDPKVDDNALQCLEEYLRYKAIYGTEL
The settings on record: acceptor substrate 0.5 mM; 0.5 mM Galβ1–3GalNAcα-pnp set to 100%.

For assay [5], the target named is T1, human recombinant core 3 β1,3-GlcNAc-transferase (C3GnT). Nature of the assay: Inhibition of C3GnT. To be noted: inhibitor 0.5 mM, 0.5 mM GalNAcα-Bn acceptor. In a few lines:
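His-tagged human C3GnT from Sf9 cells, Ni2+-NTA purified, 0.003 mg protein per assay. Inhibitor at acceptor concentration unless indicated. Incubated 1 h at 37 °C, then cold-water stop. AG1×8 anion exchange; eluate counted by scintillation.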

Assay [6] addresses T2, human recombinant core 2 β1,6-GlcNAc-transferase (C2GnT1). Briefly: Inhibition of C2GnT1. The settings on record: inhibitor 0.5 mM, 0.5 mM Galβ1–3GalNAcα-pnp acceptor.

Marks after values point to notes of the source that are not given here.

Sequence of human recombinant core 1 β1,3-Gal-transferase (C1GalT) (Q9NS00 30-363 limits assumed): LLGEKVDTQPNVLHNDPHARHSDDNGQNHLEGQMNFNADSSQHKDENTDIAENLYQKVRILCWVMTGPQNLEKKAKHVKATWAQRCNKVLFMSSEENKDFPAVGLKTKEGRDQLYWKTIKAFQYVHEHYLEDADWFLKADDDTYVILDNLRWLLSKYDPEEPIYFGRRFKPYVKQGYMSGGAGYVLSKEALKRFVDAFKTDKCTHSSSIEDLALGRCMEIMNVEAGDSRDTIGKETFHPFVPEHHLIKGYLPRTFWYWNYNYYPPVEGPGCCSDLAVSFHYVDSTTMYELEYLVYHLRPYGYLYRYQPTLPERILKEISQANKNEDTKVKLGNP

Turning to `CCCC(=O)N[C@H]1[C@@H](OCc2ccccc2)O[C@H](CO)[C@H](O)[C@@H]1O` [2-N-Butyryl-GalNα-Bn, benzyl 2-butanamido-2-deoxy-α-D-galactoside], in assay [1], the “C1GalT activity (%)” value was below 1%. For the same compound, the “C3GnT activity (%)” value in assay [2] was below 1%. Also, the “C2GnT1 activity (%)” value in assay [3] was below 1%. Moreover, in assay [4], the “C2GnT2 activity (%)” value is below 1%. In assay [5], the “C3GnT Inhibition (%)” value is “did not inhibit”. In addition, in assay [6], the “C2GnT1 Inhibition (%)” value is “did not inhibit”.

With `CC(=O)N[C@@H]1C[C@@H](O)[C@@H](CO)O[C@@H]1OCc1ccccc1` [3-Deoxy-GalNAcα-Bn], the “C1GalT activity (%)” value in assay [1] is recorded as below 1%. Besides, the “C3GnT activity (%)” value in assay [2] is on record as below 1%. Further, in assay [3], the “C2GnT1 activity (%)” value was below 1%. Also, the “C2GnT2 activity (%)” value in assay [4] is given as below 1%.

As a reminder, the Vmax is the top rate of the reaction or transport when substrate is in excess. A word on the Km: it is the substrate concentration at which the rate is half of its maximum. For the compound `CC(=O)N[C@H]1[C@@H](OCc2ccccc2)O[C@H](CO)[C@H](O)[C@@H]1O` [GalNAcα-Bn, reference compound], the Vmax in assay [1] (C1GalT, acceptor substrate) is 0.14 µmol/h/mg; in assay [2] (C3GnT, acceptor substrate), 0.95 µmol/h/mg. For the same compound, the Km in assay [1] (C1GalT, apparent KM for acceptor substrate) worked out at 800 µM; in assay [2] (C3GnT, apparent KM for acceptor substrate), 3000 µM. Further, the “C1GalT activity (%)” value in assay [1] was 100 ^a %. Besides, in assay [2], the “C3GnT activity (%)” value is listed as 100 ^b %. In addition, the “C2GnT1 activity (%)” value in assay [3] is below 1%. In addition, the “C2GnT2 activity (%)” value in assay [4] is listed as below 1%.

For the compound `CC(=O)N[C@H]1[C@@H](OCc2ccccc2)O[C@H](C)[C@H](O)[C@@H]1O[C@@H]1O[C@H](CO)[C@H](O)[C@H](O)[C@H]1O` [Galβ1–3(6-deoxy)GalNAcα-Bn], the “C1GalT activity (%)” value in assay [1] is reported as below 1%. In addition, the “C3GnT activity (%)” value in assay [2] is reported as below 1%. The “C2GnT1 activity (%)” value in assay [3] is below 1%. The “C2GnT2 activity (%)” value in assay [4] is given as below 1%.

As to `CC(=O)N[C@H]1[C@@H](OCc2ccccc2)O[C@H](CO[C@@H]2O[C@H](CO)[C@@H](O)[C@H](O)[C@H]2NC(C)=O)[C@H](O)[C@@H]1O` [GlcNAcβ1–6-GalNAcα-Bn], in assay [1], the “C1GalT activity (%)” value came to 74%. Besides, the “C3GnT activity (%)” value in assay [2] is on record as below 1%. For the same compound, the “C2GnT1 activity (%)” value in assay [3] is below 1%. Besides, in assay [4], the “C2GnT2 activity (%)” value is given as below 1%.

Turning to AHGVT-(GalNAcα)SAPDTRPAPGSTAPPA, the “C1GalT activity (%)” value in assay [1] turned out to be 39%. Besides, the “C3GnT activity (%)” value in assay [2] was determined as 15%. The “C2GnT1 activity (%)” value in assay [3] is below 1%. For the same compound, the “C2GnT2 activity (%)” value in assay [4] is on record as below 1%.

Take TT-(GalNAcα)TVTPTPTG: the “C1GalT activity (%)” value in assay [1] is reported as 99%. Also, the “C3GnT activity (%)” value in assay [2] was found to be 8%.

With TTTV-(GalNAcα)TPTPTG, in assay [1], the “C1GalT activity (%)” value came out at 270%. Besides, the “C3GnT activity (%)” value in assay [2] is given as 10%.

Consider TTTVTP-(GalNAcα)TPTG, for which the “C1GalT activity (%)” value in assay [1] is on record as 259%. For the same compound, the “C3GnT activity (%)” value in assay [2] amounted to 5%.
